# Source: ChEMBL document CHEMBL1926591, “Synthesis of quinolinomorphinan-4-ol derivatives as δ opioid receptor agonists” (Bioorg Med Chem, 2012)
# pEC50, pKi: −log10 of the molar value.
# Key:
# [1] = target: T1, Delta-type opioid receptor (Homo sapiens, UniProt P41143); experiment: Ratio of SNC80 EC50 to compound EC50 for human recombinant delta opioid receptor expressed in human HEK293 cells; assay type: cell-based
# [2] = target: T1, Delta-type opioid receptor; experiment: Ratio of (-)TAN-67 EC50 to compound EC50 for human recombinant delta opioid receptor expressed in human HEK293 cells; assay type: cell-based
# Method in brief: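 [³⁵S]GTPγS binding used purchased HEK-293 membranes carrying human recombinant delta receptor. Incubation buffer was 50 mM Tris, 1 mM EDTA, 12.5 mM MgCl₂, 100 mM NaCl and 0.5% BSA. It contained GDP, 0.1 nM [³⁵S]GTPγS and graded compound concentrations. (−)-TAN-67 served as the standard delta agonist.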
# Rattus norvegicus = species on record: Rattus norvegicus; experiment: Selectivity ratio of Ki for mu opioid receptor in rat cerebrum membranes to Ki for delta opioid receptor in rat cerebrum membranes; assay type: cell membranes; details: Membrane
# Method in brief: (§1)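 Rat cerebrum membranes; mu sites labelled with [³H]DAMGO and delta sites with [³H]DADLE, displaced by varying test concentrations. Nonspecific binding was defined with unlabeled levallorphan. Ki was derived from displacement data using the Cheng–Prusoff equation.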
# [3] = Selectivity ratio of Ki for kappa opioid receptor in guinea pig cerebrum membranes to Ki for delta opioid receptor in rat cerebrum membranes; assay type: cell membranes; details: Membrane
# [4] = target: T2, Kappa-type opioid receptor (Cavia porcellus, UniProt P41144); experiment: Displacement of [3H]U-69,593 from kappa opioid receptor in guinea pig cerebrum membranes; assay type: cell membranes, Membrane
# Method in brief: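 Kappa binding used guinea pig cerebrum membranes labelled with [³H]U-69,593 and displaced by test compound. Nonspecific binding was taken with […] unlabeled U-69,593. Ki was obtained via Cheng–Prusoff.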
# Mu-type opioid receptor [5] = target: Mu-type opioid receptor (Rattus norvegicus, UniProt P33535); experiment: Displacement of [3H]DAMGO from mu opioid receptor in rat cerebrum membranes; assay type: cell membranes, Membrane; method in brief: as §1
# [6] = target: T1, Delta-type opioid receptor; experiment: Agonist activity at human recombinant delta opioid receptor expressed in human HEK293 cells by [35S]GTPgammaS binding assay; assay type: functional, cell-based
# [7] = target: Delta-type opioid receptor (Rattus norvegicus, UniProt P33533); experiment: Displacement of [3H]DADLE from delta opioid receptor in rat cerebrum membranes; assay type: cell membranes, Membrane; method in brief: as §1
# Mu-type opioid receptor [8] = target: Mu-type opioid receptor (Mus musculus, UniProt P42866); experiment: Displacement of [3H]DAMGO from mu opioid receptor in mouse whole brain membranes without cerebellum; assay type: cell membranes, Membrane
# [9] = target: Delta-type opioid receptor (Mus musculus, UniProt P32300); experiment: Displacement of [3H]DPDPE from delta opioid receptor in mouse whole brain membranes without cerebellum; assay type: cell membranes, Membrane
# [10] = target: T2, Kappa-type opioid receptor; experiment: Displacement of [3H]U-69,593 from kappa opioid receptor in guinea pig cerebellum membranes; assay type: cell membranes, Membrane
# Sequence of Mu-type opioid receptor (Rattus norvegicus, UniProt P33535) (P33535 whole entry): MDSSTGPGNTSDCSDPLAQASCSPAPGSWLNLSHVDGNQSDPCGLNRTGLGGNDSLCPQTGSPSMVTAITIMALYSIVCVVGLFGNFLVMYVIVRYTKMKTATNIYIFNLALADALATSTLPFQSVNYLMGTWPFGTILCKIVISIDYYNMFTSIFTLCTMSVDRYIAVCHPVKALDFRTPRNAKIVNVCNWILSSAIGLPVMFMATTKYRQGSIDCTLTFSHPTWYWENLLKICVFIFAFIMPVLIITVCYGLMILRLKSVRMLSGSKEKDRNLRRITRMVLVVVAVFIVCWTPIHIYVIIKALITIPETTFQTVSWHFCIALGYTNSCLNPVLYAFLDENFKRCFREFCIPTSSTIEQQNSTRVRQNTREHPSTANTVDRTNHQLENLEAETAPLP
# Sequence of Delta-type opioid receptor (Rattus norvegicus, UniProt P33533) (P33533 whole entry): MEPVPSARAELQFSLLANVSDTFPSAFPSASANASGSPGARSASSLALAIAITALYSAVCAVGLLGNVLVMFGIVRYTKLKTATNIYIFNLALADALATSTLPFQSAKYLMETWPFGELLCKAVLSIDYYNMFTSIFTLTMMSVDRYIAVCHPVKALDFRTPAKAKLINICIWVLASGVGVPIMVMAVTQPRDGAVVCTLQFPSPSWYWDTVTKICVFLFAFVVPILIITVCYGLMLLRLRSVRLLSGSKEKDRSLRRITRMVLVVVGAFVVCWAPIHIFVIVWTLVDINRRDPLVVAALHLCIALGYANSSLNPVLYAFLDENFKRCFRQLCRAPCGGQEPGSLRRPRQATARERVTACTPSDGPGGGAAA
# Sequence of Mu-type opioid receptor (Mus musculus, UniProt P42866) (P42866 whole entry): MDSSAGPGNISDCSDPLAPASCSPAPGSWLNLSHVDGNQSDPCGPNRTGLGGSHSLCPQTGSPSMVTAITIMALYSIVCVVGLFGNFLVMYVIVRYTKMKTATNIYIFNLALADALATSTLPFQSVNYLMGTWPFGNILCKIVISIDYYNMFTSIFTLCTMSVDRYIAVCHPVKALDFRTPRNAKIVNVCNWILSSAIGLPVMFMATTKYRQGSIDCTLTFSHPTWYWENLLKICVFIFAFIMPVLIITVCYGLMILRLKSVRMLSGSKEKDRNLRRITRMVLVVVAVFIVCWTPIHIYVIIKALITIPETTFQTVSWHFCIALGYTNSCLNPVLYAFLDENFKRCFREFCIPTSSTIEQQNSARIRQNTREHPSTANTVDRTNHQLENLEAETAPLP
# T1 sequence (P41143 whole entry): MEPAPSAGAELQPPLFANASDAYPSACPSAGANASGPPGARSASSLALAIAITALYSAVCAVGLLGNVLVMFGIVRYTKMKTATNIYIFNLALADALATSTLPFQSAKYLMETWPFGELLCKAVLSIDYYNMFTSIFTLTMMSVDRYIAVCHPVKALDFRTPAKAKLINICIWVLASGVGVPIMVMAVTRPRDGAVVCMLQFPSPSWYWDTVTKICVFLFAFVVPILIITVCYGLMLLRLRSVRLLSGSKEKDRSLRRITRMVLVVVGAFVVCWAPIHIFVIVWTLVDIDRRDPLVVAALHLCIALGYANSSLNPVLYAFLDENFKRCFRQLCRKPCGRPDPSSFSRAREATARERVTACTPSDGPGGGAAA
# T2 sequence (P41144 whole entry): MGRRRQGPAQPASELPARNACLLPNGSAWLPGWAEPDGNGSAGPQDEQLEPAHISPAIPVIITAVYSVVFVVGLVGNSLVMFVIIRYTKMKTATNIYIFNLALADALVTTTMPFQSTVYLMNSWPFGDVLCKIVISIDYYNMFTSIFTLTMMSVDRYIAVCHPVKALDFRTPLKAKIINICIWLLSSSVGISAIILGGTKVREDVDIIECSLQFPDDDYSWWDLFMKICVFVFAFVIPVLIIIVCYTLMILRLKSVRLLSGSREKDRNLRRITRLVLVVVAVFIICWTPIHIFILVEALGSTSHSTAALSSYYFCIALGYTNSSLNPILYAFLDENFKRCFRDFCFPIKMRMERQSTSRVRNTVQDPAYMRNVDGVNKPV
# Sequence of Delta-type opioid receptor (Mus musculus, UniProt P32300) (P32300 whole entry): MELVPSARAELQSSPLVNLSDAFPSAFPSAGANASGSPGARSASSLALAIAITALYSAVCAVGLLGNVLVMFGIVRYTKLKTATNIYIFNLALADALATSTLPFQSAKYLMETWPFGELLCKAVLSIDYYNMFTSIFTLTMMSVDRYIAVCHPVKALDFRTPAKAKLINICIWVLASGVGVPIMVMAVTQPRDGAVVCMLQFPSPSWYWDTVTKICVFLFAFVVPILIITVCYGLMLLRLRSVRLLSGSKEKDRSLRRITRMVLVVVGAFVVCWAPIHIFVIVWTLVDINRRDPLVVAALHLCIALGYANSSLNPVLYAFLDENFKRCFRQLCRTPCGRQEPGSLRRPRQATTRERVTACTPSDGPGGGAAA
Structure (SMILES),Ratio EC50 [1],Ratio EC50 [2],Ratio Ki (Rattus norvegicus),Ratio Ki [3],pKi [4],pKi (Mu-type opioid receptor [5]),pEC50 [6],pKi [7],pKi (Mu-type opioid receptor [8]),pKi [9],pKi [10]
CC(C)CN1CC[C@]23Cc4nc5ccccc5cc4C[C@H]2[C@H]1Cc1ccc(O)cc13,10,10,124,23.2,,,,,,,
Oc1ccc2c(c1)[C@]13CCN(CC4CC4)[C@H](C2)[C@@H]1Cc1cc2ccccc2nc1C3,10,10,4.1,1.9,,,,,,,
CN1CC[C@]2(c3cccc(O)c3)Cc3nc4ccccc4cc3C[C@H]2C1,,,197,509,,,,,,,
CN1CC[C@]23Cc4nc5ccccc5cc4C[C@H]2[C@H]1Cc1cccc(O)c13,,,51.8,263,6.58,7.29,8.75,9.00,,,
Oc1ccc2c(c1)[C@]13CCN(CC4CCC4)[C@H](C2)[C@@H]1Cc1cc2ccccc2nc1C3,,,,,,,,,8.20,9.92,8.97
Oc1cccc2c1[C@]13CCN(CC4CC4)[C@H](C2)[C@@H]1Cc1cc2ccccc2nc1C3,,,548,64.8,7.76,6.83,9.72,9.57,,,
CN1CC[C@]23Cc4nc5ccccc5cc4C[C@H]2[C@H]1Cc1ccc(O)cc13,10,10,82.4,72.9,,,,,7.63,9.54,7.84
CC(C)CN1CC[C@]23Cc4nc5ccccc5cc4C[C@H]2[C@H]1Cc1cccc(O)c13,,,265,423,6.29,6.49,8.63,8.91,,,
Oc1ccc2c(c1)[C@]13CCN(CCc4ccccc4)[C@H](C2)[C@@H]1Cc1cc2ccccc2nc1C3,,,,,,,,,7.90,8.33,7.75
Oc1ccc2c3c1O[C@H]1c4nc5ccccc5cc4C[C@H]4[C@@H](C2)N(CC2CC2)CC[C@]314,,,30.2,34.4,7.83,7.89,,9.37,,,
Oc1ccc2c(c1)[C@]13CCN(Cc4ccccc4)[C@H](C2)[C@@H]1Cc1cc2ccccc2nc1C3,,,,,,,,,7.11,7.91,7.30
Oc1ccc2c(c1)[C@]13CCN(CC4CCCC4)[C@H](C2)[C@@H]1Cc1cc2ccccc2nc1C3,,,,,,,,,7.70,9.46,8.45
